Two compounds from ChEMBL document CHEMBL4680142, “Thiazolidine-2,4-dione-based irreversible allosteric IKK-β kinase inhibitors: Optimization into in vivo active anti-inflammatory agents” (Eur J Med Chem, 2020) can be followed below.

By IC50 is commonly meant the concentration that gives 50% inhibition. For orientation: half-life means the time needed for the level to fall by half in the phase considered. The inhibition is the change of the read-out against control, counted positive when it falls.

A value given as a limit tells only on which side of the number the result lay.

A short description of data set [1]: Effect on NO production in non-stimulated mouse RAW264.7 cells at 10 uM after 24 hrs by Griess reagent based assay. The following applies: raw264.7, 24 h.
In data set [2] the target is T1, Inhibitor of nuclear factor kappa-B kinase subunit beta (Homo sapiens, UniProt O14920).
T1 sequence (O14920 whole entry): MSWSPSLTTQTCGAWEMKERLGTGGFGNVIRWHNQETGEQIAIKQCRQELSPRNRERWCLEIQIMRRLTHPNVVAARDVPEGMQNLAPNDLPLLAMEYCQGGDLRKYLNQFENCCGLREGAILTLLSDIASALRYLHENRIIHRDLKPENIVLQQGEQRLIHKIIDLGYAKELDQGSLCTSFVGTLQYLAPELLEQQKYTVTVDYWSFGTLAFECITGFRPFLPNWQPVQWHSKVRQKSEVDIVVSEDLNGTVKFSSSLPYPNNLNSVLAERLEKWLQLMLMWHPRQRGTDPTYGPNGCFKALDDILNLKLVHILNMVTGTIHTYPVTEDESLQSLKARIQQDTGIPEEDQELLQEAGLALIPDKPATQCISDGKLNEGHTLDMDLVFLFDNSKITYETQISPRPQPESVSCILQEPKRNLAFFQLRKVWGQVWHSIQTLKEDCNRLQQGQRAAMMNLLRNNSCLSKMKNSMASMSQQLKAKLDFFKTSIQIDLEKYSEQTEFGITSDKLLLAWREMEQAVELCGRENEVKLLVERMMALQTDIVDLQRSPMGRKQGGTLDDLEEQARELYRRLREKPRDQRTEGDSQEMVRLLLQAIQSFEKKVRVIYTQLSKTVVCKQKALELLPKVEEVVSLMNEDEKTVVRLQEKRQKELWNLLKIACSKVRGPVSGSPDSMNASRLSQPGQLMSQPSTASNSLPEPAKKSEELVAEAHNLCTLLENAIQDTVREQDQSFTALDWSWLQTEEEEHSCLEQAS
Description: Allosteric inhibition of IKKbeta (unknown origin) using 5FAM-GRHDSGLDSMK-NH2 as substrate pretreated for 10 mins followed measured after 2 hrs by TR-FRET assay. In a few lines:
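Enzyme: 0.5 µg/mL IKK2, in 10 mM Tris-HCl pH 7.2, 10 mM MgCl2, 0.05% NaN3, 1 mM DTT, 0.01% Tween-20. Compound at 10 µM pre-incubated 10 min, then 1 µM 5-FAM IκBα peptide and 3 µM ATP added. Reaction 2 h at room temperature. IMAP binding reagent/terbium detection mix added 15 h before reading. TR-FRET read with 340 nm excitation, emission 495/520 nm. Percent inhibition or IC50 derived.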
Background: TR-FRET usually uses a lanthanide donor and a delayed reading to cut background.

For data set [3], the system named is RAW264.7. Description: Antiinflammatory activity against mouse RAW264.7 cells assessed as reduction in LPS-induced IL-6 level incubated for 1 hr followed by LPS stimulation and measured after 24 hrs by ELISA. In kind it is functional, cell-based. In a few lines: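 RAW 264.7 cells (DMEM, 10% FBS, 37 °C, 5% CO2) plated at 2×10^5 cells/mL and left overnight. Compounds (0.1, 1, 10 µM) or NS-398 given for 1 h, then LPS 10 ng/mL for 24 h. Culture medium assayed by ELISA: competitive colorimetric for PGE2/TNF-α, mouse DuoSet for TNF-α/IL-6. IC50 is the concentration lowering the mediator to 50%.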

Data set [4] can be described thus: Metabolic stability in human liver microsomes assessed as half life at 1 uM measured upto 1 hrs by LC-MS/MS analysis. The format is ADME, Microsome. In a few lines: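 Pooled human liver microsomes (0.5 mg/mL protein) with 1 µM compound at 37 °C. Reaction stopped at 0, 5, 15, 30 and 60 min and analysed by LC-MS/MS. Amount remaining expressed as % of initial concentration. Mibefradil run as reference.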

In data set [5] the target is T2, Inhibitor of nuclear factor kappa-B kinase subunit beta (Homo sapiens) (UniProt O14920).
T2 sequence (whole entry): T1 sequence (O14920 whole entry)
Description: Allosteric inhibition of IKKbeta (unknown origin) using 5FAM-GRHDSGLDSMK-NH2 as substrate at 0.001 to 30 uM pretreated for 10 mins followed by substrate addition measured immediately by TR-FRET assay. As to conditions: filed as negative allosteric modulator, dose 0.001-30 µM. In a few lines:
(§1)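 IKK2 (0.5 µg/mL) in 10 mM Tris-HCl pH 7.2, 10 mM MgCl2, 0.05% NaN3, 1 mM DTT, 0.01% Tween-20, room temperature. Compound (30 to 0.001 µM, ten roughly three-fold dilutions) preincubated 10 min with enzyme. Reaction started with 1 µM 5FAM-IκBα peptide and 3 µM ATP, run 0, 20, 40 or 60 min. IMAP binding reagent/terbium donor detection, TR-FRET read at 495/520 nm. Kobs fitted against concentration by nonlinear regression.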

The target of data set [6] is T1, Inhibitor of nuclear factor kappa-B kinase subunit beta. Description: Allosteric inhibition of IKKbeta (unknown origin) using 5FAM-GRHDSGLDSMK-NH2 as substrate incubated for 10 mins followed by substrate addition and measured immediately by TR-FRET assay. In a few lines:
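Kinetic IMAP TR-FRET run with 0.5 µg/mL IKK2 in 10 mM Tris-HCl pH 7.2, 10 mM MgCl2, 0.05% NaN3, 1 mM DTT, 0.01% Tween-20. Compound (ten doses, 30 to 0.001 µM) pre-incubated with enzyme 10 min, then 1 µM IκBα-derived substrate and 3 µM ATP added. Room temperature. Reactions run 0, 20, 40 or 60 min. Ten-point curves fitted by nonlinear regression.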

Data set [7] concerns the target T2, Inhibitor of nuclear factor kappa-B kinase subunit beta (Homo sapiens). Description: Allosteric inhibition of IKKbeta (unknown origin) at 0.001 to 30 uM using 5FAM-GRHDSGLDSMK-NH2 as substrate incubated for 10 mins followed by substrate addition and measured after 40 mins by TR-FRET assay relative to control. The following applies: filed as negative allosteric modulator, dose 0.001-30 µM, time 50.0 min. In a few lines:
as §1

Data set [8] relates to RAW264.7. Description: Cytotoxicity against mouse RAW264.7 cells assessed as reduction in cell viability at 6 uM incubated for 24 hrs by MTT assay. In kind it is cell-based. The following applies: raw264.7, 24 h. In a few lines: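 MTT viability in RAW 264.7 cells seeded at 1×10^5 cells/mL and incubated overnight. Compounds added with or without LPS (1 µg/mL) for 24 h. MTT for 4 h at 37 °C, formazan dissolved in DMSO, absorbance read at 540 nm. IC80 is the concentration reducing viability to 80% with LPS.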
(Tetrazolium dyes change colour on reduction, which living cells bring about.)

The nature of data set [9]: Cytotoxicity against non-stimulated mouse RAW264.7 cells upto 10 uM after 24 hrs by MTT assay. The following applies: raw264.7, 24 h.
Data set [10] has as its system Mus musculus. Description: Antiinflammatory activity against LPS-induced sepsis C57BL/6 mouse model assessed as organism survival rate at 5 to 50 mg/kg, po administered 1 hr before LPS stimulation and measured after 36 hrs relative to control. In kind it is functional. As to conditions: dose 5-50 mg/kg, time 37 hrs. In a few lines: (§2)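 Male C57BL/6 mice (6 or 10 weeks), water only for 24 h beforehand. Compound given orally at 5 or 50 mg/kg 1 h before intraperitoneal injection of LPS (Salmonella enterica serotype enteritidis, 25 mg/kg in PBS); controls received PBS. Survival monitored for 36 h.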

Data set [11] deals with Mus musculus. Description: Antiinflammatory activity against LPS-induced sepsis C57BL/6 mouse model assessed as organism survival rate at 5 to 50 mg/kg, po administered 1 hr before LPS stimulation and measured after 16 hrs relative to control. The format is functional. As to conditions: dose 5-50 mg/kg, time 17 hrs. In a few lines: as §2

For `CN1CCN(CCCCCOc2cccc(N3C(=O)S/C(=C\c4ccc(Oc5ccc([N+](=O)[O-])cc5)cc4)C3=O)c2)CC1`, the Activity entry (in data set [1]; with RAW264.7 [8]; in data set [9]) was “Non-Toxic” each time. In addition, the IC50 in data set [2] is 220 nM; with RAW264.7 [3] it was above 10000 nM; in [6], 347 nM. For the same compound, in data set [4], the half-life at 1 µM was 60 min. Also, the inhibition in [5] was -5.63%; in data set [7], -8.33%.
With `CN1CCN(CCCOc2ccc(N3C(=O)S/C(=C\c4ccc(Oc5ccc(C#N)cc5)cc4)C3=O)cc2)CC1`, the Activity entry (in [1]; with RAW264.7 [8]; in data set [9]) was “Non-Toxic” throughout. For the same compound, the IC50 is 200 nM in [2], above 10000 nM with RAW264.7 [3] and 575 nM in [6]. The Survival in the data set with Mus musculus [10] was found to be 80%; in the data set with Mus musculus [11], 100%. Also, the half-life at 1 µM in [4] was found to be 20 min. Also, the inhibition in data set [5] was -9.33%; in data set [7], -4.47%.
